Source: ChEMBL document CHEMBL2424622, “Development of amino-pyrimidine inhibitors of c-Jun N-terminal kinase (JNK): kinase profiling guided optimization of a 1,2,3-benzotriazole lead” (Bioorg Med Chem Lett, 2013)
In brackets after ≈: the same amount, converted by molar mass.

Experiments:
[1] = target: Mitogen-activated protein kinase 9 (Homo sapiens, UniProt P45984); experiment: Binding affinity to JNK2 (unknown origin)
[2] = target: Mitogen-activated protein kinase 4 (Homo sapiens, UniProt P31152); experiment: Binding affinity to ERK4 (unknown origin)
[3] = target: Mitogen-activated protein kinase 15 (Homo sapiens, UniProt Q8TD08); experiment: Binding affinity to ERK8 (unknown origin)
Rattus norvegicus [4] = experiment: Cmax in Hanover-Wistar rat at 20 mg/kg, po; format: ADME, organism-based; design: dose 20 mg/kg, route oral; settings: in vivo
[5] = Intrinsic permeability from basolateral to apical side in human Caco2 cells at 10 uM; format: ADME, cell-based; settings: Caco-2, read-out: permeability
MAP kinase p38 = MAP kinase p38 (Homo sapiens, UniProt O15264+Q15759+Q16539+P53778); experiment: Inhibition of p38 (unknown origin)-dependent HSP27 phosphorylation by cell-based assay
[6] = Intrinsic clearance in rat liver microsomes measured per mg of protein; format: ADME, Microsome; settings: read-out: CLH
[7] = target: Cyclin-dependent kinase 11B (Homo sapiens, UniProt P21127); experiment: Binding affinity to CDC2L1 (unknown origin)
[8] = target: Mitogen-activated protein kinase 8 (Homo sapiens, UniProt P45983); experiment: Binding affinity to JNK1 (unknown origin)
[9] = target: Mitogen-activated protein kinase 1 (Homo sapiens, UniProt P28482); experiment: Binding affinity to ERK2 (unknown origin)
[10] = target: Atypical kinase COQ8A, mitochondrial (Homo sapiens, UniProt Q8NI60); experiment: Binding affinity to ADCK3 (unknown origin)
[11] = Half life in Hanover-Wistar rat at 2 mg/kg, po; format: ADME, organism-based; design: dose 2 mg/kg, route oral; settings: in vivo
[12] = target: Cyclin-dependent kinase 11A (Homo sapiens, UniProt Q9UQ88); experiment: Binding affinity to CDC2L2 (unknown origin)
[13] = AUC (0 to infinity) in Hanover-Wistar rat at 0.5 mg/kg, iv; format: ADME, organism-based; design: dose 0.5 mg/kg, route intravenous, time infinity; settings: plasma
[14] = target: Serine/threonine-protein kinase DCLK3 (Homo sapiens, UniProt Q9C098); experiment: Binding affinity to DCAMKL3 (unknown origin)
[15] = Intrinsic clearance in human liver microsomes measured per mg of protein; format: ADME, Microsome; settings: read-out: CLH
[16] = Fraction unbound in human plasma; format: ADME, cell-free
[17] = AUC (0 to infinity) in Hanover-Wistar rat at 20 mg/kg, po; format: ADME, organism-based; design: time infinity, dose 20 mg/kg, route oral; settings: plasma
[18] = target: Serine/threonine-protein kinase 17A (Homo sapiens, UniProt Q9UEE5); experiment: Binding affinity to DRAK1 (unknown origin)
[19] = target: Mitogen-activated protein kinase 3 (Homo sapiens, UniProt P27361); experiment: Binding affinity to ERK1 (unknown origin)
[20] = target: Interferon-induced, double-stranded RNA-activated protein kinase (Homo sapiens, UniProt P19525); experiment: Binding affinity to PRKR (unknown origin)
[21] = target: Mitogen-activated protein kinase 10 (Homo sapiens, UniProt P53779); experiment: Binding affinity to JNK3 (unknown origin)
[22] = target: Platelet-derived growth factor receptor beta (Homo sapiens, UniProt P09619); experiment: Binding affinity to PDGFRB (unknown origin)
[23] = target: Death-associated protein kinase 1 (Homo sapiens, UniProt P53355); experiment: Binding affinity to DAPK1 (unknown origin)
[24] = target: Mitogen-activated protein kinase 6 (Homo sapiens, UniProt Q16659); experiment: Binding affinity to ERK3 (unknown origin)
[25] = target: Serine/threonine-protein kinase Nek1 (Homo sapiens, UniProt Q96PY6); experiment: Binding affinity to NEK1 (unknown origin)
eIF-2-alpha kinase GCN2 = eIF-2-alpha kinase GCN2 (Homo sapiens, UniProt Q9P2K8, S808G); experiment: Binding affinity to GCN2 kinase domain 2 S808G mutant (unknown origin)
[26] = Equilibrium aqueous solubility in phosphate buffer at pH 6.5 at 25 degC; format: physicochemical
[27] = Oral bioavailability in Hanover-Wistar rat at 2 mg/kg; format: ADME, organism-based; settings: in vivo
[28] = target: Glycogen synthase kinase-3 alpha (Homo sapiens, UniProt P49840); experiment: Binding affinity to GSK3A (unknown origin)
[29] = Half life in Hanover-Wistar rat at 20 mg/kg, po; format: ADME, organism-based; design: dose 20 mg/kg, route oral; settings: in vivo
[30] = target: Cyclin-dependent kinase 7 (Homo sapiens, UniProt P50613); experiment: Binding affinity to CDK7 (unknown origin)
[31] = Clearance in human liver microsomes; format: ADME, Microsome; settings: read-out: CLH
Method in brief: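 Intrinsic clearance was measured in vitro in human liver microsomes and expressed per mg microsomal protein.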

Rattus norvegicus [32] = experiment: Cmax in Hanover-Wistar rat at 2 mg/kg, po; format: ADME, organism-based; design: dose 2 mg/kg, route oral; settings: in vivo
Rattus norvegicus [33] = experiment: Cmax in Hanover-Wistar rat at 0.5 mg/kg, iv; format: ADME, organism-based; design: dose 0.5 mg/kg, route intravenous; settings: in vivo
[34] = target: Death-associated protein kinase 2 (Homo sapiens, UniProt Q9UIK4); experiment: Binding affinity to DAPK2 (unknown origin)
LIM domain kinase 2 = LIM domain kinase 2 (Homo sapiens, UniProt P53671); experiment: Binding affinity to LIMK2 (unknown origin)
[35] = AUC (0 to infinity) in Hanover-Wistar rat at 2 mg/kg, po; format: ADME, organism-based; design: time infinity, dose 2 mg/kg, route oral; settings: plasma
[36] = target: Mitogen-activated protein kinase 7 (Homo sapiens, UniProt Q13164); experiment: Binding affinity to ERK5 (unknown origin)
[37] = target: MAP kinase-interacting serine/threonine-protein kinase 1 (Homo sapiens, UniProt Q9BUB5); experiment: Binding affinity to MKNK1 (unknown origin)
LIM domain kinase 1 = LIM domain kinase 1 (Homo sapiens, UniProt P53667); experiment: Binding affinity to LIMK1 (unknown origin)
[38] = Clearance in Hanover-Wistar rat at 0.5 mg/kg, iv; format: ADME, organism-based; design: dose 0.5 mg/kg, route intravenous; settings: in vivo
[39] = target: Serine/threonine-protein kinase Nek7 (Homo sapiens, UniProt Q8TDX7); experiment: Binding affinity to NEK7 (unknown origin)
[40] = Half life in Hanover-Wistar rat at 0.5 mg/kg, iv; format: ADME, organism-based; design: dose 0.5 mg/kg, route intravenous; settings: in vivo
[41] = Intrinsic permeability from apical to basolateral side in human Caco2 cells at 10 uM; format: ADME, cell-based; settings: Caco-2, read-out: permeability
[42] = target: Activated CDC42 kinase 1 (Homo sapiens) (UniProt Q07912); experiment: Competitive binding affinity to ACK1 (unknown origin) at 10 uM in presence of ATP relative to control
[43] = target: Serine/threonine-protein kinase ULK3 (Mus musculus) (UniProt Q3U3Q1); experiment: Competitive binding affinity to mouse ULK3 at 10 uM in presence of ATP relative to control
[44] = target: Serine/threonine-protein kinase 10 (Homo sapiens) (UniProt O94804); experiment: Competitive binding affinity to STK10 (unknown origin) at 10 uM in presence of ATP relative to control
Cytochrome P450 2C9 = Cytochrome P450 2C9 (Homo sapiens, UniProt P11712); experiment: Inhibition of CYP2C9 (unknown origin); format: ADME
[45] = target: Serine/threonine-protein kinase 24 (Homo sapiens) (UniProt Q9Y6E0); experiment: Competitive binding affinity to STK24 (unknown origin) at 10 uM in presence of ATP relative to control
[46] = target: Serine/threonine-protein kinase 25 (Homo sapiens) (UniProt O00506); experiment: Competitive binding affinity to STK25 (unknown origin) at 10 uM in presence of ATP relative to control

Serine/threonine-protein kinase ULK3 (Mus musculus), sequence (Q3U3Q1 whole entry): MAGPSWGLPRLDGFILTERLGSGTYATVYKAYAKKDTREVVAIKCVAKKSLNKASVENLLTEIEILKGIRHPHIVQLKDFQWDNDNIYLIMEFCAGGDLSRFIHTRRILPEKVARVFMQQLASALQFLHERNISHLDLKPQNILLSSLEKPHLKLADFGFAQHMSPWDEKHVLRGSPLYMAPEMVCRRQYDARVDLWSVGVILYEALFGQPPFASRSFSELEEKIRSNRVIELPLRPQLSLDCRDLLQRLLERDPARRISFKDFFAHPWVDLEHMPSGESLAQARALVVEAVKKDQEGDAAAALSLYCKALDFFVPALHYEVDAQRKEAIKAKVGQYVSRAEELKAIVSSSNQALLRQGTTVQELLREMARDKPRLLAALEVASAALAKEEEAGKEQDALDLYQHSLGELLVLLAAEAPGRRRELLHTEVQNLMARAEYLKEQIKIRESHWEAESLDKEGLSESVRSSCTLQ
Serine/threonine-protein kinase 10 (Homo sapiens), sequence (O94804 whole entry, looked up): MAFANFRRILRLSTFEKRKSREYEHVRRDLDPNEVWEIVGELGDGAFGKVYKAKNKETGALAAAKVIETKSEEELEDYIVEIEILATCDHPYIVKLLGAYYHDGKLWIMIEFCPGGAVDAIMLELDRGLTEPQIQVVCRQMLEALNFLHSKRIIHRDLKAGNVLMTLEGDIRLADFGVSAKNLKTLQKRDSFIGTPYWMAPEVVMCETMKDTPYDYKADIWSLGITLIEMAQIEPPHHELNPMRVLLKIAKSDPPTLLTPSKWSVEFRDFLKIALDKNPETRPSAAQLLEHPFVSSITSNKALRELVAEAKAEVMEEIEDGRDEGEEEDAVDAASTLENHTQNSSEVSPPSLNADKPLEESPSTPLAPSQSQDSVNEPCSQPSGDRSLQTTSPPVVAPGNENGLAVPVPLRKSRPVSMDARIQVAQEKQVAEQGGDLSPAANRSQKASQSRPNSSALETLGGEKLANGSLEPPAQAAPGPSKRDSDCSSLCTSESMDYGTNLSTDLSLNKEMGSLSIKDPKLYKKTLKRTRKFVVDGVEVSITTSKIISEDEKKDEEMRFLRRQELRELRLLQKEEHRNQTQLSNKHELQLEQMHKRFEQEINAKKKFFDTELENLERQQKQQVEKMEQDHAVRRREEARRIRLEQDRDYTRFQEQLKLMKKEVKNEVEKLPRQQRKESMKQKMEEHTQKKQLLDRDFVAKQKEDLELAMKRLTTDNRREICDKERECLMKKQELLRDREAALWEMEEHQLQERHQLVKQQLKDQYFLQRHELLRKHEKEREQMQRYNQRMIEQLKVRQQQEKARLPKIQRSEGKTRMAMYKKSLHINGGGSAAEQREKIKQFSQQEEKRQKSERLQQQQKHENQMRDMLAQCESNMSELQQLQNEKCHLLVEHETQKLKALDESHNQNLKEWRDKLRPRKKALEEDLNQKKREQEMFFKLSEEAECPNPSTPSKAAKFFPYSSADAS
Activated CDC42 kinase 1 (Homo sapiens), sequence (Q07912 whole entry, looked up): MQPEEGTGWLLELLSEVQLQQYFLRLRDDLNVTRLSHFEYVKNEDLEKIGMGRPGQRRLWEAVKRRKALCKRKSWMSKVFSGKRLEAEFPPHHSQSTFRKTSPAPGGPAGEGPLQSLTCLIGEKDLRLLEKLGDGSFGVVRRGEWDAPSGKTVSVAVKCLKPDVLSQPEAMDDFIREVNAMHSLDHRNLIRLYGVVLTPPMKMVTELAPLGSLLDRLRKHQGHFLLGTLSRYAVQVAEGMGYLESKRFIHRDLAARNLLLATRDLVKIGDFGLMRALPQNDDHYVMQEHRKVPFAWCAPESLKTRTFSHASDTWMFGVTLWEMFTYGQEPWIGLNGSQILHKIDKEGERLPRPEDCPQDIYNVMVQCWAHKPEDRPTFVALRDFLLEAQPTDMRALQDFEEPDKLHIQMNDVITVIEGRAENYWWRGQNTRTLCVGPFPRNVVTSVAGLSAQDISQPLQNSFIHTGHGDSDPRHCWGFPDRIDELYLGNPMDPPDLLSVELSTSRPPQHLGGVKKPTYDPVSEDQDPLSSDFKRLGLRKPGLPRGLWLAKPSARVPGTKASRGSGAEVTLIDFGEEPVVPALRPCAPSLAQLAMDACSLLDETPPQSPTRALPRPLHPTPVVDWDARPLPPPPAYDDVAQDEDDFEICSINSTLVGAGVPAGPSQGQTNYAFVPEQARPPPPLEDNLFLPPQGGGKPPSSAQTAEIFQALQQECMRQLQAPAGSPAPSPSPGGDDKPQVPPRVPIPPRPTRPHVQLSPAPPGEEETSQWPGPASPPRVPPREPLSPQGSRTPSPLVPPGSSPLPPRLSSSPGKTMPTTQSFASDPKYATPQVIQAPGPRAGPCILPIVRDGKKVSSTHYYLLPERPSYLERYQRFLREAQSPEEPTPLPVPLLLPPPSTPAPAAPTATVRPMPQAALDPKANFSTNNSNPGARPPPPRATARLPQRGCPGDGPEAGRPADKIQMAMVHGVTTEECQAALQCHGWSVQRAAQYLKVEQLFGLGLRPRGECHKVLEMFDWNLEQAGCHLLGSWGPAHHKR
Cyclin-dependent kinase 7, sequence (P50613 whole entry): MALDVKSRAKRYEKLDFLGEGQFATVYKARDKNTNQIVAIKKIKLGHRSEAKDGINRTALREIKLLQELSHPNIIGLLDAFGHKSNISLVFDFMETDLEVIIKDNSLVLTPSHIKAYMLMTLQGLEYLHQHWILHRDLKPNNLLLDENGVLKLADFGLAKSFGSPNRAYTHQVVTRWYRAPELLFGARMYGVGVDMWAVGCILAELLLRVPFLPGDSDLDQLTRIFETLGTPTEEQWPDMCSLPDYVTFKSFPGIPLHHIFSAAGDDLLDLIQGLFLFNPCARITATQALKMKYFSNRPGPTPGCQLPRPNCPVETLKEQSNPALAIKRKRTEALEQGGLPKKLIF
Cyclin-dependent kinase 11A, sequence (Q9UQ88 whole entry): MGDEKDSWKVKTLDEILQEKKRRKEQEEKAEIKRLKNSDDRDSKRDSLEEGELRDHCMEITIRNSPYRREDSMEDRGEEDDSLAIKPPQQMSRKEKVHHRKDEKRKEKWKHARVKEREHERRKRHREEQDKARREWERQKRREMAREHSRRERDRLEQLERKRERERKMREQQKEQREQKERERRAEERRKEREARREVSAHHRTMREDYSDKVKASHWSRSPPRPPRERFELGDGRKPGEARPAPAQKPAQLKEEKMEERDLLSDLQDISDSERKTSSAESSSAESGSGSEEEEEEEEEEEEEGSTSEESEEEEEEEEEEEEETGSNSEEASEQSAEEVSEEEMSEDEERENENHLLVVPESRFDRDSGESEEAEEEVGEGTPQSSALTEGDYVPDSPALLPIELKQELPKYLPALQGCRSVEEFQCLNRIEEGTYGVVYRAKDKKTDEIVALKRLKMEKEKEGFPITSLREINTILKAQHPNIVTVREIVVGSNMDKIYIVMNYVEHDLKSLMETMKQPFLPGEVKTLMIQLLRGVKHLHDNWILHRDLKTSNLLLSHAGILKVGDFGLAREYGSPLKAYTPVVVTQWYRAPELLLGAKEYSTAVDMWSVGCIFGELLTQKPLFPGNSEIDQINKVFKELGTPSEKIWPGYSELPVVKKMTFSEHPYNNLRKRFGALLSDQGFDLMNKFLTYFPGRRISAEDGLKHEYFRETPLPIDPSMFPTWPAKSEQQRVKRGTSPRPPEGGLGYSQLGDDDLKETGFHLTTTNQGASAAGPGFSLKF
Mitogen-activated protein kinase 9, sequence (P45984 whole entry): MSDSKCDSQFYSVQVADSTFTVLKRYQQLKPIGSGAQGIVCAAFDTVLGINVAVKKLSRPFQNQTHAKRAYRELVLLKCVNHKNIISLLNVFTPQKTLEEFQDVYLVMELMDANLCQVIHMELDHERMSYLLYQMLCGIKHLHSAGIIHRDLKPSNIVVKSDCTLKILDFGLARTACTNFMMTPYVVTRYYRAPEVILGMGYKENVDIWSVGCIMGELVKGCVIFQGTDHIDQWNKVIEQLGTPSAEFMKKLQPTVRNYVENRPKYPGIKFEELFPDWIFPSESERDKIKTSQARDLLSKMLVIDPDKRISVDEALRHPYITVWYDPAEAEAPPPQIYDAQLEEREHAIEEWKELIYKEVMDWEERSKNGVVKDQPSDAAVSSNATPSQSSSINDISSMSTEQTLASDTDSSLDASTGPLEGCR
Mitogen-activated protein kinase 4, sequence (P31152 whole entry): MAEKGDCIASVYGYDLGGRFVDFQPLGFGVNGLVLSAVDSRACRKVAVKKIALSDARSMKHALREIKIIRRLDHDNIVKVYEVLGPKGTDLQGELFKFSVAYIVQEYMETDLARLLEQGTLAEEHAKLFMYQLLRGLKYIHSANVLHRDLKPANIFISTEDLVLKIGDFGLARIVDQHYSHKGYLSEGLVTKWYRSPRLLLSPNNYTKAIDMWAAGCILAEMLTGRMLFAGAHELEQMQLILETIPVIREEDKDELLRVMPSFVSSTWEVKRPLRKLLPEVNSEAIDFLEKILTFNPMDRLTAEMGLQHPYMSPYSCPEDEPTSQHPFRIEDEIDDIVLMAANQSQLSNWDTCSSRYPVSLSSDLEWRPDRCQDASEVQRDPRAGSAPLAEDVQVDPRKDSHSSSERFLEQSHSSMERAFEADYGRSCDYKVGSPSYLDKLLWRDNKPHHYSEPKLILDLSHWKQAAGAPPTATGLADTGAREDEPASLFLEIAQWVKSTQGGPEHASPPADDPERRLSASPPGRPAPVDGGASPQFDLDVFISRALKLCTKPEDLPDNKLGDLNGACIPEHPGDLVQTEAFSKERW
Serine/threonine-protein kinase 17A, sequence (Q9UEE5 whole entry): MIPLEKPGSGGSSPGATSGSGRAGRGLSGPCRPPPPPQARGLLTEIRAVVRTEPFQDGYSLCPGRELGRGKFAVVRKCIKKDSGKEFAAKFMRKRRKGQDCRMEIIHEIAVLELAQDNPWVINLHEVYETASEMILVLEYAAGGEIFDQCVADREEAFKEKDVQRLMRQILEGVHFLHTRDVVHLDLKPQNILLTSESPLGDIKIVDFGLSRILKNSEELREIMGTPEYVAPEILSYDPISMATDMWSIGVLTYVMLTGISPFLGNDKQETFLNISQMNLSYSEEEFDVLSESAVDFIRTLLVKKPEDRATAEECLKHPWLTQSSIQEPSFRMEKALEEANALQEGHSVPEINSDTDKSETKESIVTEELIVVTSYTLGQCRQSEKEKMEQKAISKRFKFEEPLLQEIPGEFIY

CS(=O)(=O)CCCOc1cccc2c1ccn2-c1ccnc(N[C@H]2CC[C@H](C(=O)N3CCC(O)CC3)CC2)n1
Kd [1]: 13 nM
Kd [2]: 11000 nM
Kd [3]: 650 nM
Cmax (Rattus norvegicus [4]): 3680 ng/mL
Papp B→A at 10 µM [5]: 11.5 ×10⁻⁶ cm/s
IC50 (MAP kinase p38): > 30000 nM
microsomal CLint [6]: 52 µL/min/mg
Kd [7]: 1300 nM
Kd [8]: 0.75 nM
Kd [9]: 1500 nM
Kd [10]: 490 nM
half-life [11]: 4 h
Kd [12]: 2400 nM
AUC(0-inf) [13]: 1850 ng·h/mL
Kd [14]: 1800 nM
microsomal CLint [15]: 30 µL/min/mg
fraction unbound [16]: 0.05
AUC(0-inf) [17]: 9330 ng·h/mL
Kd [18]: 440 nM
Kd [19]: 1800 nM
Kd [20]: 120 nM
Kd [21]: 1.8 nM
Kd [22]: 6800 nM
Kd [23]: 380 nM
Kd [24]: 330 nM
Kd [25]: 4000 nM
Kd (eIF-2-alpha kinase GCN2): 2700 nM
solubility thermodynamic [26]: 3.9 µg/mL (≈ 7.02 µM)
bioavailability [27]: 7%
Kd [28]: 1300 nM
half-life [29]: 2.9 h
Kd [30]: 620 nM
microsomal CLint [31]: 30 µL/min/mg
Cmax (Rattus norvegicus [32]): 91 ng/mL
Cmax (Rattus norvegicus [33]): 2670 ng/mL
Kd [34]: 1300 nM
Kd (LIM domain kinase 2): 2800 nM
AUC(0-inf) [35]: 490 ng·h/mL
Kd [36]: 1500 nM
Kd [37]: 2100 nM
Kd (LIM domain kinase 1): 870 nM
clearance [38]: 4.6 mL/min/kg
Kd [39]: 6900 nM
half-life [40]: 2.6 h
Papp A→B at 10 µM [41]: 0.2 ×10⁻⁶ cm/s

N[C@H]1CC[C@H](Nc2nccc(-n3nnc4ccccc43)n2)CC1
inhibition [42]: < 50%
inhibition [43]: < 50%
inhibition [44]: < 50%

O[C@H]1CC[C@H](Nc2nccc(-n3nnc4ccccc43)n2)CC1
IC50 (Cytochrome P450 2C9): 7.8 nM

O=C([C@H]1CC[C@H](Nc2nccc(-n3nnc4ccccc43)n2)CC1)N1CCOCC1
inhibition [42]: < 50%
inhibition [43]: < 50%
inhibition [44]: < 50%

O[C@H]1CC[C@H](Nc2nccc(-c3n[nH]c4ccccc34)n2)CC1
inhibition [45]: 93%
inhibition [46]: 85%
